Data as given in publication PMC8360206 (Cancer, 2021).
Where two headings read alike, the source gives them in different places.

Tests used:
[1] = test system: patients with relapsed/refractory AML; experiment: Safety: treatment‐emergent adverse events and DLTs; type: in vivo, human
Summary of the method: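 3 + 3 dose escalation, daily dosing in 28-day cycles. Monotherapy was 1.5, 2.0 or 2.5 mg. TEAEs (first dose to 30 days post-discontinuation) were graded by NCI CTCAE v4.03 in all patients given ≥1 dose.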

[2] = test system: relapsed/refractory acute myeloid leukemia; experiment: Clinical activity: IWG response, bone marrow blast change, PFS, OS; type: in vivo, human
Summary of the method: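 Adults (≥18 y) with relapsed/refractory AML got the test compound daily in 28-day cycles at 1.5, 2.0 or 2.5 mg as monotherapy. Response followed revised IWG AML criteria, comparing baseline bone marrow with at least 1 on-treatment marrow sample. Marrow was sampled at screening, C2D1 and as clinically indicated. Patients without a postbaseline sample were not evaluable. PFS and OS were summarised descriptively.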

[3] = Plasma mivebresib pharmacokinetics; type: in vivo, human
[4] = test system: DCXR, HEXIM1, CD93, MYC, BCL2, PUMA, BIM gene expression in peripheral blood; type: in vivo, human; conditions: for pharmacodynamic effects (gene modulation) vs dose and drug exposure: peripheral blood, correlation with Cmax, P < .05
Summary of the method: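 Whole blood was drawn before and 6 h after the C1D1 monotherapy dose. RNA from it underwent whole-transcriptome sequencing, and marker expression was given as percent change from baseline. Linear regression related C1D1 plasma Cmax to biomarker change.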

[5] = test system: patients with relapsed/refractory solid tumors; conditions: cited from earlier work
patients with R/R AML = conditions: OTX015 monotherapy ref 10; cited from earlier work
[6] = MIV‐mono n = 19, started MIV‐Ven n = 25
[7] = started arms (mono n = 19, combination n = 25)
[8] = PB, 6 hours after MIV‐mono administration, P < .001

CCS(=O)(=O)Nc1ccc(Oc2ccc(F)cc2F)c(-c2cn(C)c(=O)c3[nH]ccc23)c1 [mivebresib]
anemia, grade ≥3 mivebresib‐related TEAE ([1]; MIV‐mono n = 19): 26%
decreased appetite, TEAE frequency ([1]; MIV‐mono n = 19): 58%
decreased appetite, grade ≥3 ([1]; MIV‐mono n = 19): 11%
diarrhea, grade ≥3 ([1]; MIV‐mono n = 19): no grade ≥3
fatigue, TEAE frequency ([1]; MIV‐mono n = 19): 68%
fatigue, grade ≥3 ([1]; MIV‐mono n = 19): 21%
nausea, grade ≥3 ([1]; MIV‐mono n = 19): 5%
pneumonia, serious TEAE ([1]; MIV‐mono n = 19): 16%
AML progression (AML), serious TEAE [1, 6]: 16%
decreased appetite, mivebresib‐related TEAE [1, 6]: 42%
diarrhea, mivebresib‐related TEAE [1, 6]: 42%
dysgeusia, mivebresib‐related TEAE [1, 6]: 74%
febrile neutropenia, serious TEAE [1, 6]: 16%
grade ≥3 mivebresib‐related TEAEs, patients [1, 6]: 68%
serious adverse events (serious TEAEs regardless of relatedness), patients [1, 6]: 74%
thrombocytopenia, grade ≥3 mivebresib‐related TEAE [1, 6]: 32%
dose‐limiting toxicities (DLTs) ([1]; first 4 weeks, all dose levels): No DLTs occurred
ALT increased, AE related to mivebresib [1, 7]: 1 (5) No. of Patients (%)
AST increased, AE related to mivebresib [1, 7]: 0 (0) No. of Patients (%)
Anemia, AE related to mivebresib [1, 7]: 7 (37) No. of Patients (%)
Anemia, TEAE [1, 7]: 13 (68) No. of Patients (%)
Any TEAEs [1, 7]: 19 (100) No. of Patients (%)
Cough, TEAE [1, 7]: 6 (32) No. of Patients (%)
Decreased appetite, AE related to mivebresib [1, 7]: 8 (42) No. of Patients (%)
Decreased appetite, TEAE [1, 7]: 11 (58) No. of Patients (%)
Diarrhea, AE related to mivebresib [1, 7]: 8 (42) No. of Patients (%)
Diarrhea, TEAE [1, 7]: 9 (47) No. of Patients (%)
Dry mouth, AE related to mivebresib [1, 7]: 2 (11) No. of Patients (%)
Dysgeusia, AE related to mivebresib [1, 7]: 14 (74) No. of Patients (%)
Dysgeusia, TEAE [1, 7]: 15 (79) No. of Patients (%)
Dyspnea, TEAE [1, 7]: 6 (32) No. of Patients (%)
Epistaxis, AE related to mivebresib [1, 7]: 3 (16) No. of Patients (%)
Epistaxis, TEAE [1, 7]: 4 (21) No. of Patients (%)
Fatigue, AE related to mivebresib [1, 7]: 7 (37) No. of Patients (%)
Fatigue, TEAE [1, 7]: 13 (68) No. of Patients (%)
Febrile neutropenia, AE related to mivebresib [1, 7]: 0 (0) No. of Patients (%)
Febrile neutropenia, TEAE [1, 7]: 7 (37) No. of Patients (%)
Headache, AE related to mivebresib [1, 7]: 0 (0) No. of Patients (%)
Hyperbilirubinemia, TEAE [1, 7]: 6 (32) No. of Patients (%)
Hypokalemia, TEAE [1, 7]: 3 (16) No. of Patients (%)
Hypomagnesemia, TEAE [1, 7]: 2 (11) No. of Patients (%)
Muscular weakness, TEAE [1, 7]: 7 (37) No. of Patients (%)
Nausea, AE related to mivebresib [1, 7]: 7 (37) No. of Patients (%)
Nausea, TEAE [1, 7]: 9 (47) No. of Patients (%)
Neutrophil count decreased, AE related to mivebresib [1, 7]: 2 (11) No. of Patients (%)
Platelet count decreased, AE related to mivebresib [1, 7]: 2 (11) No. of Patients (%)
Stomatitis, AE related to mivebresib [1, 7]: 1 (5) No. of Patients (%)
Thrombocytopenia, AE related to mivebresib [1, 7]: 7 (37) No. of Patients (%)
Thrombocytopenia, TEAE [1, 7]: 10 (53) No. of Patients (%)
Vomiting, AE related to mivebresib [1, 7]: 5 (26) No. of Patients (%)
Vomiting, TEAE [1, 7]: 6 (32) No. of Patients (%)
WBC count decreased, AE related to mivebresib [1, 7]: 1 (5) No. of Patients (%)
Weight decreased, AE related to mivebresib [1, 7]: 2 (11) No. of Patients (%)
patients with an AE leading to discontinuation ([1]; whole study, MIV‐mono and MIV‐Ven): Seventeen
response: CRi ([2]; 19 patients who received MIV‐mono): 5%
median OS ([2]; MIV‐mono 1.5 mg): 15.7 weeks
median PFS ([2]; MIV‐mono 1.5 mg): 7.2 weeks
median OS ([2]; MIV‐mono 2.0 mg): 22.0 weeks
median PFS ([2]; MIV‐mono 2.0 mg): 13.9 weeks
median OS ([2]; MIV‐mono 2.5 mg): 12.6 weeks
median PFS ([2]; MIV‐mono 2.5 mg): 10.6 weeks
patients with FLT3 and NPM1 co‐occurrence who responded / had a reduction in BM blasts ([2]; MIV‐mono 3 patients, MIV‐Ven 4 patients): None
response: CRi ([2]; MIV‐mono group): 1 patient
patients with measurable reduction in BM blasts ([2]; assessable patients: 16 MIV‐mono, 15 only MIV‐Ven): 44%
Best IWG response: Aplasia [2, 7]: 0 (0) No. of Patients (%)
Best IWG response: CR [2, 7]: 0 (0) No. of Patients (%)
Best IWG response: CRi [2, 7]: 1 (5) No. of Patients (%)
Best IWG response: MLFS [2, 7]: 0 (0) No. of Patients (%)
Best IWG response: PR [2, 7]: 0 (0) No. of Patients (%)
Best IWG response: Resistant disease [2, 7]: 15 (79) No. of Patients (%)
Best IWG response: Unknown: Not assessable or insufficient data [2, 7]: 3 (16) No. of Patients (%)
steady‐state accumulation ratio ([3]; AUC0‐24 on C1D8 versus C1D1, daily dosing): approximately 2 fold
dose proportionality of PK ([3]; dose‐normalized C1D8 Cmax and AUC24 over the studied dosing range): approximately dose proportional
half-life ([3]; human, plasma, oral): 16.4 h
effect of venetoclax coadministration on mivebresib PK ([3]; monotherapy vs combination cohorts): no effect
BIM (proapoptotic gene) expression ([4]; 6 hours after MIV‐mono, P < .0005, data not shown): increased
BCL2 (antiapoptotic gene) expression ([4]; 6 hours after MIV‐mono, P < .01, data not shown): inhibited
PUMA (proapoptotic gene) expression ([4]; 6 hours after MIV‐mono, P < .064, data not shown): increased
CD93 expression [4, 8]: decrease
DCXR gene expression [4, 8]: increase
HEXIM1 gene expression [4, 8]: increase
MYC expression ([4]; PB, 6 hours after MIV‐mono administration, P < .083): decrease
pharmacodynamic effects (gene modulation) vs dose and drug exposure [4]: proportional to dose and drug exposure
pharmacodynamic effects (gene modulation) vs dose and drug exposure ([4]; listed as MIV‐mono): dose‐dependent
solid tumor recommended phase 2 dose [5]: 1.5 mg daily

Cc1sc2c(c1C)C(c1ccc(Cl)cc1)=N[C@@H](CC(=O)Nc1ccc(O)cc1)c1nnc(C)n1-2 [OTX015]
rate of diarrhea (patients with R/R AML): 34%
rate of nausea (patients with R/R AML): 22%
rate of vomiting (patients with R/R AML): 7%
